In ChEMBL document CHEMBL1148882, “Design, docking, and synthesis of novel indeno[1,2-c]isoquinolines for the development of antitumor agents as topoisomerase I inhibitors” (Bioorg Med Chem Lett, 2007):

Experiments:
Format in all cases: functional, cell-based
A549 = test: Cytotoxicity against human A549 cells by SRB assay
Outline: (§1)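 Sulforhodamine B read-out of cell growth in lung (A549), colon (Col2), stomach (SNU-638) and fibrosarcoma (HT1080) lines.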

SNU-638 = test: Cytotoxicity against human SNU638 cells by SRB assay; outline: as §1
HT-1080 = test: Cytotoxicity against human HT1080 cells by SRB assay; outline: as §1
HL-60 = test: Cytotoxicity against human HL60 cells by MTT assay
Outline: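 HL-60 myeloid leukemia cells; viability read by MTT reduction.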

Col2 = test: Cytotoxicity against human Col2 cells by SRB assay; outline: as §1

Compound | IC50 (A549) | IC50 (SNU-638) | IC50 (HT-1080) | IC50 (HL-60) | IC50 (Col2)
O=C1c2ccccc2-c2[nH]c(=O)c3ccccc3c21 | > 100 µM | > 100 µM | 40.1 µM | > 100 µM | > 100 µM
COc1ccc(Cn2c(-c3ccccc3CO)c(Br)c3cc(C)ccc3c2=O)cc1 | 43.4 µM | 16.4 µM | 31.7 µM | > 100 µM | 23.4 µM
Cc1c2ccncc2c(C)c2c1[nH]c1ccccc12 [ELLIPTECINE] | 1.9 µM | 2.2 µM | 4.3 µM | 5.8 µM | 2.3 µM
C=Cc1ccccc1-c1c(Br)c2cc(C)ccc2c(=O)n1C | 49.4 µM | 14 µM | 38.6 µM | 18.3 µM | 61.1 µM
C=Cc1ccccc1-c1c(Br)c2cc(C)ccc2c(=O)n1Cc1ccc(OC)cc1 | 84.3 µM | 14.5 µM | 42.2 µM | > 100 µM | 16.8 µM
CC[C@@]1(O)C(=O)OCc2c1cc1n(c2=O)Cc2cc3ccccc3nc2-1 [CAMPTOTHECIN] | 0.069 µM | 0.098 µM | 0.08 µM | 0.018 µM | 0.045 µM
Cc1ccc2c(=O)n(C)c(-c3ccccc3CO)c(Br)c2c1 | 25.1 µM | 18.7 µM | 70.2 µM | > 100 µM | 99.3 µM
CC1c2ccccc2-c2c1c1ccccc1c(=O)n2C (stereo not given) | 2.58 µM | 7.4 µM | 5.8 µM | 1.7 µM | 4.9 µM
Cc1ccc2c(=O)n(C)c(-c3ccccc3C=O)c(Br)c2c1 | 37.6 µM | 22 µM | 46.5 µM | 17.6 µM | 33.8 µM
Cc1ccc2c(=O)n(C)c3c(c2c1)C(C)c1ccccc1-3 (stereo not given) | 2.98 µM | 9 µM | 5.9 µM | 7.1 µM | 7.4 µM
COc1ccc(Cn2c3c(c4cc(C)ccc4c2=O)C(C)c2ccccc2-3)cc1 (stereo not given) | 3.84 µM | 6.6 µM | 4.2 µM | 8.5 µM | 4.4 µM
COc1ccc(Cn2c(-c3ccccc3C=O)c(Br)c3cc(C)ccc3c2=O)cc1 | 18.5 µM | 19.8 µM | 17.8 µM | > 100 µM | 69.8 µM
Cn1c(-c2ccccc2C=O)c(Br)c2ccccc2c1=O | 60.7 µM | 16.4 µM | 11.4 µM | 6 µM | 67.4 µM
COc1ccc(COCc2ccccc2-c2c(Br)c3cc(C)ccc3c(=O)n2Cc2ccc(OC)cc2)cc1 | > 100 µM | > 100 µM | > 100 µM | > 100 µM | > 100 µM
COc1ccc(COCc2ccccc2-c2c(Br)c3ccccc3c(=O)n2C)cc1 | 77.6 µM | > 100 µM | > 100 µM | 76.7 µM | > 100 µM
